Laboratory results reported in ChEMBL document CHEMBL1817650, “Fragment-based drug design and drug repositioning using multiple ligand simultaneous docking (MLSD): identifying celecoxib and template compounds as novel inhibitors of signal transducer and activator of transcription 3 (STAT3)” (J Med Chem, 2011).
Active and inactive are the calls of the source. No cut-off for these calls is given here.

How the values were obtained:
HCT-116 [1] = experiment: Inhibition of STAT3 protein expression in COX2-negative human HCT116 cells at 10 to 50 uM after 24 hrs by Western blot analysis
HCT-116 [2] = experiment: Anticancer activity against human HCT116 cells after 72 hrs by MTT assay; type: functional, cell-based; conditions: HCT-116, 72 h
Summary of the method: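 HCT-116 cells, 3,000 per well, given escalating concentrations (5–160 μM or 1–75 μM depending on compound) in triplicate with 10% FBS. Incubation was 72 h at 37°C, then MTT viability read-out at 595 nm absorbance. IC50 was derived by curve fitting.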

[3] = biological target: Signal transducer and activator of transcription 3 (Homo sapiens) (UniProt P40763); experiment: Inhibition of STAT3 SH2 domain phosphorylation at Tyr705 in COX2-negative human HCT116 cells after 24 hrs by Western blot analysis; conditions: HCT-116
[4] = biological target: Signal transducer and activator of transcription 1 (Homo sapiens) (UniProt P42224); experiment: Inhibition of interferon gamma induced STAT1 phosphorylation in human PANC1 cells at […] pretreated 2 hrs prior to interferon-gamma challenge measured after 30; conditions: PANC-1
[5] = biological target: Signal transducer and activator of transcription 3 (Homo sapiens) (UniProt P40763); experiment: Inhibition of IL-6-induced STAT3 phosphorylation in human PANC1 cells at 25 to 50 µM pretreated 2 hrs prior to IL-6 challenge measured after 30 mins; type: cell-based; conditions: PANC-1
Summary of the method: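 PANC-1 cells were serum-starved for 24 h, then pretreated with 25 or 50 μM compound for 2 h. They were then stimulated with IL-6 at 50 ng/ml for 30 min, and STAT3 phosphorylation was assessed.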

Chain of Signal transducer and activator of transcription 3 (Homo sapiens) (P40763 whole entry, the tested form may be a part): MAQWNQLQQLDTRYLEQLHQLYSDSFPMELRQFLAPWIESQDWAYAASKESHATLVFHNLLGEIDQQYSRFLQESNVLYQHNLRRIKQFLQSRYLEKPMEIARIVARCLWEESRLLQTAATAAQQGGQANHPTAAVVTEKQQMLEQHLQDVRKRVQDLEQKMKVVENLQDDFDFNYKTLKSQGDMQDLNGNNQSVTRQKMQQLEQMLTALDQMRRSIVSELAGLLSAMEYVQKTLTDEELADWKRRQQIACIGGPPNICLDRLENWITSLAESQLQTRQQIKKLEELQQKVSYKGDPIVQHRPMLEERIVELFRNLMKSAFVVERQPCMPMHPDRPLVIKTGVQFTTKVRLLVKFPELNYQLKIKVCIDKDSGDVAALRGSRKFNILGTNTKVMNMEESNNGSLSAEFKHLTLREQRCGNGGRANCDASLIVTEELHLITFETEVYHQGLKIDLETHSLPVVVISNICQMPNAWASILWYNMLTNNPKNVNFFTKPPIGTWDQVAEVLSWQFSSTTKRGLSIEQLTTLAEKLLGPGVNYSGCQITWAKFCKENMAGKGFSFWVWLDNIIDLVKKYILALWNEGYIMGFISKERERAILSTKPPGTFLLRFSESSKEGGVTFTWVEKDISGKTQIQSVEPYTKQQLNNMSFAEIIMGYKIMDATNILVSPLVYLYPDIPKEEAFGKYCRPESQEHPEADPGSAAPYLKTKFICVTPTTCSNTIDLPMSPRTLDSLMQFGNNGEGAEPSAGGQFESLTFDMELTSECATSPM
Chain of Signal transducer and activator of transcription 1 (Homo sapiens) (P42224 whole entry, looked up): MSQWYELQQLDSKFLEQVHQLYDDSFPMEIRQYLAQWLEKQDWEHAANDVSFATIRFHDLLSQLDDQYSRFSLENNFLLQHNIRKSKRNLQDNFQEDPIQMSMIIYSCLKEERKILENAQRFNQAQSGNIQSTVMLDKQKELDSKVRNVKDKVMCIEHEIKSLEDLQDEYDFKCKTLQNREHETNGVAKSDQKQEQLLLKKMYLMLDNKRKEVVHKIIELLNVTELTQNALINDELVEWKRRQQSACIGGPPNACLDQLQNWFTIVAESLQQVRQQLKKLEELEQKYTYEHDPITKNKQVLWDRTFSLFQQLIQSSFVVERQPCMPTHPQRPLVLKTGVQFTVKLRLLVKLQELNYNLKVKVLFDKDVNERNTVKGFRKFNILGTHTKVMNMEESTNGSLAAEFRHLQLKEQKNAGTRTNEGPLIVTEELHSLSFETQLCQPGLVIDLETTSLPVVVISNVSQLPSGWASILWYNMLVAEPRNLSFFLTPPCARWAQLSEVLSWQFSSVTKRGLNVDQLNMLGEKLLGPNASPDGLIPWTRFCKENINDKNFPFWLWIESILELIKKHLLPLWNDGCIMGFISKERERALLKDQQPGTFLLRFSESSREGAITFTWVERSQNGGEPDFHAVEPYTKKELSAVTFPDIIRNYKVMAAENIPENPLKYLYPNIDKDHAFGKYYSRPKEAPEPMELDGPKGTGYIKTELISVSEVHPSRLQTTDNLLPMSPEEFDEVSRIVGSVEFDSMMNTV

IC50 (HCT-116 [2])	inhibition [3]	inhibition [4]	inhibition [5]	Structure (SMILES)	inhibition (HCT-116 [1])
10.1 µM	Dose-dependent effect			NS(=O)(=O)c1ccc(-n2nc(C(=O)NN3CCCCC3)cc2-c2ccc(-c3ccccc3)cc2)cc1	inactive
43.3 µM	Dose-dependent effect	inactive	Active	Cc1ccc(-c2cc(C(F)(F)F)nn2-c2ccc(S(N)(=O)=O)cc2)cc1 [CELECOXIB]	inactive
9.7 µM	Dose-dependent effect			Cc1ccc(Cc2cc(-c3ccc(Br)cc3)n(-c3ccc(S(N)(=O)=O)cc3)n2)cc1	inactive
